Screening results deposited in PubChem by several laboratories.
This excerpt belongs to a sample that is enriched for hits.
XBP1 UPR activ – activators of adaptive arm of unfolded protein response (XBP1). CHO-XBP1 luciferase reporter, IRE1-XBP1 UPR activation, luminescence; percent of tunicamycin response, DMSO as zero. activation, % at 20 µM. actives 0.33% (n = 330,000). AID 463104;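 active = versus positive control, 20 µM dose yields 30% or more activation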
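Material: CHO-XBP1 cells stably carrying IRE1-XBP1-driven luciferase reporter | Medium: F12 with 10% serum | Compound dosing: 20 µM single concentration, DMSO 1% | Incubation: Overnight seeding at 37 °C, 6 h compound treatment at 37 °C | Detection: Steady-Glo luminescence read | Read-out basis: % activation of reporter signal versus tunicamycin and DMSO controls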
CHOP inh – CHOP inhibition in unfolded protein response; CHO-K1 CHOP-promoter luciferase, tunicamycin-induced, 15-18 h; inhibition, % at 10 µM; actives 3.8% (n = 220,000);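 active = compounds that reduced the stress-induced luciferase reporter signal by more than about 70% of percent inhibition, limit read from the data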
hiPSC survival – hiPSC single-cell survival enhancement; survival enhancement, % at 20 µM; ATPlite luminescence; 100% = ROCK inhibitor wells, 0% = DMSO; actives 0.044% (n = 360,000); in the data active = survival enhancement above about 18%;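 also: cells exposed to compounds for 16 hours before the ATP read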
CHOP UPR activ – apoptotic UPR (CHOP) activation | actives 0.34% (n = 330,000) | AID 449763 | activation, % at 10 µM | CHO-CHOP luciferase reporter, luminescence; percent of tunicamycin response over DMSO baseline;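 active = at 10 µM dose, activation of 40% or more, normalized to positive control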
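Assay system: CHO-CHOP cells, stable luciferase reporter of PERK-eIF2a-CHOP signalling / Buffer or medium: F12 plus 10% serum / Compound dosing: one dose, 10 µM in 0.5% DMSO / Times: 6 h compound treatment, 37 °C / Technique: luciferase luminescence / Read-out: % reporter activation, DMSO baseline versus tunicamycin full activation / Benchmarks: tunicamycin and DMSO controls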
Cardio protect – protects H9c2 cardiomyocytes from peroxide injury. H2O2 injury protection, ATPLite, 2 h. protection from H2O2 cell death, % at 20 µM. actives 0.63% (n = 360,000);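 active = compounds giving at least 50% protection of heart cells from peroxide-induced death in the single-dose screen, raw or plate-pattern-corrected value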
CHOP inh conf – confirmation of CHOP induction inhibitors | shares compounds with CHOP inh | CHO-CHOP promoter luciferase reporter, tunicamycin-induced, luminescence | inhibition, % at 10 µM | actives 45% (n = 2,100) | AID 504437;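 active = mean of three repeat readings of reporter signal inhibition above a set limit, cut at about 70% in these data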
UPR CHOP confirm – apoptotic UPR (CHOP) activation, confirmed. shares compounds with CHOP UPR activ. activation, % at 10 µM. actives 64% (n = 1,000). AID 463112. CHO-CHOP cells, CHOP-luciferase reporter luminescence; percent of tunicamycin response, DMSO as zero; in the data active = activation above about 33%
Each line names hits and unclear results; the compound was inactive in the other large screens (follow-up assays come after a bar, where shown).

COc1cccc(-c2cnc3c(NC(C)=O)cc(-c4cccc(C(=O)NCCN(C)C)c4)cn23)c1	none (no result: XBP1 UPR activ, CHOP inh, CHOP UPR activ)
CSc1ccc(/C=N/n2c(Cc3ccc(Br)cc3)n[nH]c2=S)cc1	CHOP inh 101 | CHOP inh conf inactive
CC(=O)c1cccc(S(=O)(=O)NCCC(=O)NC2CCCCCC2)c1	none (no result: CHOP inh)
S=c1[nH]nc(C2CCCCC2)n1/N=C/c1ccccc1	none (no result: CHOP inh)
COc1ccc([C@H]2CC(=O)C=C(c3ccc(F)nc3)C2)cc1OC	none (no result: CHOP inh)
COc1ccc2sc3c(=O)[nH]c4ccccc4c3c2c1	CHOP inh 97 | CHOP inh conf inactive
Cc1nc(NC(=O)/C=C/c2ccccc2)n[nH]1	CHOP inh 97, CHOP UPR activ 44 | CHOP inh conf inactive | UPR CHOP confirm 35
COc1ccccc1/C=C\C=N\n1c(C2CCCCC2)n[nH]c1=S	CHOP inh 108 | CHOP inh conf inactive
CCOc1ccc(NC(=NCc2ccc3c(c2)OCO3)SC2CC(=O)N(c3ccc(OCC)cc3)C2=O)cc1 (stereo not given)	CHOP inh 98 | CHOP inh conf inactive
O=C(c1ccccc1)c1coc2c1C(=O)c1ccccc1C2=O	none
Cc1cc(NC(=O)c2c(F)cccc2F)n(-c2nc3ccccc3[nH]2)n1	CHOP inh 100 | CHOP inh conf inactive
Cc1cc(C)cc(Cn2ncc(Cl)c(Cl)c2=O)c1	CHOP inh 106 (no result: XBP1 UPR activ, hiPSC survival, CHOP UPR activ, Cardio protect) | CHOP inh conf inactive
CC(C)OC(=O)c1ccc(N2CCN(c3ccc(F)cc3)CC2)nc1	none (no result: CHOP inh)
O=C1CC(c2cccc(Cl)c2)CC(O)=C1C=Nc1cccc(Cl)c1 (stereo not given)	CHOP inh 99, CHOP UPR activ 52 | CHOP inh conf 72 | UPR CHOP confirm inactive
CCCc1ccc(C(=O)NNc2ccc(F)cc2)cc1	none
CCCCC(=O)Nc1cnc(NC(=O)c2cccs2)cc1C	none (no result: CHOP inh)
S=C(NCCc1ccc(Cl)cc1)Nc1ccc(Cl)cc1Cl	CHOP inh 105 | CHOP inh conf 95
CC(C)C(=O)Nc1ccc2oc(-c3cc(F)c(F)cc3Cl)nc2c1	none
COCCn1c(=NC(=O)c2ccc3c(c2)OCCO3)sc2cc(S(N)(=O)=O)ccc21	none
Cc1cc(C)c2c(=O)n(CC(=O)Nc3ccc(Cl)cc3)sc2n1	CHOP inh 104 | CHOP inh conf inactive
CC(C)Oc1cccc(NC(=O)C2(C)CCCN2C(=O)C(C)C)c1 (stereo not given)	none (no result: XBP1 UPR activ, CHOP inh, CHOP UPR activ)
CC(C)NC(=O)C1(C)CCN1Cc1cccc(C#N)c1 (stereo not given)	none (no result: XBP1 UPR activ, CHOP inh, CHOP UPR activ)
N#Cc1c(N)nc(-c2ccccc2)nc1-c1ccccc1	CHOP inh 107 | CHOP inh conf inactive
Cc1ccc2nc(NC(=O)CCn3c(=O)sc4ccccc43)sc2c1	CHOP inh 98 | CHOP inh conf inactive
Cc1ccc(C(=O)NNC(=O)CSc2nnc3c(n2)[nH]c2ccc(C)cc23)cc1	CHOP inh 104 | CHOP inh conf inactive
Cc1ccc2nc(NC(=O)c3ccc4ncsc4c3)sc2c1	CHOP inh 103 | CHOP inh conf inactive
O=C(c1n[nH]c(=O)c2ccccc12)N1CCN(Cc2ccc3c(c2)OCO3)CC1	none
COc1ccc2c(-c3ccccc3)cc(=O)[nH]c2c1	none
COC/C=C/C1=CC2=CC(=O)C(C)(OC(=O)C3CCCC3)C(=O)C2=CO1 (stereo not given)	CHOP inh 99 | CHOP inh conf inactive
Clc1ccc(-n2ncc3c(NCc4ccc5c(c4)OCO5)ncnc32)cc1	CHOP inh 104 | CHOP inh conf inactive
CC(C)N1CCCC(C)(C(=O)Nc2nc3ccccc3n2C)C1 (stereo not given)	none (no result: XBP1 UPR activ, CHOP inh, CHOP UPR activ)
O=C(NCCc1ccc(Cl)cc1)Nc1cccc(Cl)c1	CHOP inh 100 | CHOP inh conf inactive
O=C(CC[C@H]1O[C@@H](n2cnc3c(NC(=O)c4ccccc4)ncnc32)[C@H](O)[C@@H]1O)NCc1ccc(OC(F)(F)F)cc1	none (no result: XBP1 UPR activ, CHOP inh, CHOP UPR activ)
Cc1ccc(-c2nc(CS(=O)CC(=O)NCCN3CCCCC3C)c(C)o2)cc1 (stereo not given)	none (no result: CHOP inh)
O=C(Nc1cccc(O)c1)C(Cc1ccccc1)N1C(=O)c2cccc3cccc(c23)C1=O (stereo not given)	CHOP inh 109 | CHOP inh conf inactive
CCOC(=O)c1c(-c2ccc(C)cc2)csc1NC(=S)NC(=O)c1ccccc1	none
CCc1ccc(OCc2n[nH]c(=S)n2C(C)CCCC(C)C)cc1 (stereo not given)	CHOP inh 105 | CHOP inh conf 113
Brc1ccc2[nH]c3c(c2c1)CCC3	none
CC(C)C#Cc1ccc2c(c1)O[C@@H](CN(C)S(=O)(=O)c1cn(C)cn1)[C@@H](C)CN([C@H](C)CO)S2(=O)=O	none (no result: XBP1 UPR activ, CHOP inh, CHOP UPR activ)
CCSCCc1nnc(NC(=O)Nc2cccc(C(F)(F)F)c2)s1	CHOP inh 96 | CHOP inh conf 99
C#CC(=O)N(c1ccc(OC)c(OC)c1)C(C(=O)NC1CCCC1)c1cccs1 (stereo not given)	CHOP inh 109 | CHOP inh conf 122
COc1ccc(-c2ccc3c(c2)S(=O)(=O)c2cccc(C(=O)NCc4ccccc4Cl)c2C3=O)cc1OC	none (no result: CHOP inh)
O=C1NC[C@H](Cc2ccccc2)N(CC2CCN(CCC34CC5CC(CC(C5)C3)C4)CC2)C1=O	none (no result: XBP1 UPR activ, CHOP inh, CHOP UPR activ)
NCCCNC(=O)c1cc2ccccc2[nH]1	CHOP inh 107 | CHOP inh conf inactive
CCN(CC)c1ccc2c(C)cc(=O)oc2c1	none (no result: CHOP inh)
C#CC(=O)N(c1cccc(OC)c1)C(C(=O)NC1CCCC1)c1cccs1 (stereo not given)	CHOP inh 108 | CHOP inh conf 119
CCCOC(=O)c1ccc(Oc2cn[nH]c2-c2ccc(OCC)cc2O)cc1	CHOP inh 107 | CHOP inh conf 124
O=C1Nc2ccccc2/C1=C/C(=O)c1cccs1	CHOP inh 104, CHOP UPR activ 74 | CHOP inh conf inactive | UPR CHOP confirm 125
Cc1ccc(SC[C@H](C)CN2CCC(NC(=O)OCc3ccccc3)CCC2=O)cc1 (stereo not given in full)	none (no result: XBP1 UPR activ, CHOP inh, CHOP UPR activ, Cardio protect)
O=S(=O)(Nc1ccc(-c2csc(-c3ccccc3)n2)cc1)c1ccccc1	CHOP inh 100 | CHOP inh conf inactive
C/C(=N\N=C(/N)SC1CC(=O)N(c2ccc(Cl)c(Cl)c2)C1=O)c1cccs1 (stereo not given)	CHOP inh 110 | CHOP inh conf inactive
OC(c1ccc(Cl)cc1)c1ncc(-c2ccccc2Cl)[nH]1 (stereo not given)	none (no result: XBP1 UPR activ, CHOP inh, CHOP UPR activ)
CCSC1=NC2(CCCCC2)Nc2sc3c(c21)CCCC3	CHOP inh 105 | CHOP inh conf inactive
O=C1CC(c2ccco2)CC(O)=C1C=Nc1ccccc1-c1ccccc1 (stereo not given)	CHOP inh 104 | CHOP inh conf 95
CN(c1ccccc1)S(=O)(=O)c1ccc(NC(=O)CC(=O)c2ccccc2)cc1	none (no result: XBP1 UPR activ, CHOP inh, CHOP UPR activ)
